# According to ChEMBL document CHEMBL5678808, “Human target validation of phosphoinositide 3-kinase (PI3K)β: effects on platelets and insulin sensitivity, using AZD6482 a novel PI3Kβ inhibitor” (J Thromb Haemost, 2012):
# pIC50: −log10 of the molar value. Active and inactive are the calls of the source. No cut-off for these calls is given here.
# What was measured:
# [1] = target: Homeodomain-interacting protein kinase 3 (Homo sapiens) (UniProt Q9H422); experiment: Inhibition of human HIPK3 at 10 uM relative to control
# [2] = Renal clearance (0 to 24 hrs) in human at 121.5 to 364.5 mg, iv administered for 3 hrs via infusion by LC-MS/MS analysis; details: in vivo
# [3] = Toxicity in Sprague-Dawley rat assessed as change in blood pressure at 1000 ug/kg, iv for 2 mins followed by 50 ug/kg/min, iv for 28 mins; type: organism-based; details: in vivo, 1 mg/kg, 0.5 h, time 30 min
# Method in brief: (§1)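 Blood pressure was monitored in anesthetized rats during hyperinsulinemic–euglycemic clamps. There was an initial control period, then i.v. drug at 1000 μg kg−1 + 50 μg kg min−1 or 6000 μg kg−1 + 300 μg kg min−1. Heart rate was also recorded.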
# Rattus norvegicus [4] = experiment: Insulin sensitizing activity in Sprague-Dawley rat hyperinsulinemic-euglycemic glucose clamp model assessed as basal glucose level during infusion of human insulin at 1000 ug/kg/min, iv for 2 mins followed by 50 ug/kg/min, iv for 28 mins by colorimetry (reference value: 8.1 +/- 0.7 mM); type: functional; details: time 30 min, 0.5 h
# Method in brief: (§2)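 Anesthetized rats; hyperinsulinemic–euglycemic clamp with human insulin infused. A baseline clamp (Clamp1) was followed by a second clamp (Clamp2) with vehicle or drug i.v. The drug was given as a low dose (1000 μg kg−1 + 50 μg kg min−1) or a high dose (6000 μg kg−1 + 300 μg kg min−1). Steady-state glucose infusion rate for euglycemia was recorded, with plasma glucose, human insulin and total insulin; mean ± SEM, n = 4–5/group.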
# [5] = target: Rho-associated protein kinase 2 (Rattus norvegicus) (UniProt Q62868); experiment: Inhibition of rat ROCK2 at 10 uM relative to control
# [6] = Toxicity in Sprague-Dawley rat assessed as change in heart rate at 6000 ug/kg, iv for 2 mins followed by 300 ug/kg/min, iv for 28 mins; type: organism-based; details: in vivo, 6 mg/kg, 0.5 h, time 30 min
# Method in brief: (§3)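 Overnight-fasted anesthetized rats got three consecutive escalating i.v. doses over 30 min each (n = 4/group). Heart rate and blood pressure were followed alongside end-of-interval blood samples for plasma drug exposure, glucose and insulin (relative HOMA index experiments).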
# [7] = target: Insulin-like growth factor 1 receptor (Homo sapiens, UniProt P08069); experiment: Inhibition of human IGF1R
# [8] = target: RAC-beta serine/threonine-protein kinase (Homo sapiens) (UniProt P31751); experiment: Inhibition of human AKT2 at 10 uM relative to control
# Aurora kinase B = Aurora kinase B (Homo sapiens, UniProt Q96GD4); experiment: Inhibition of human AurKB
# [9] = target: Mitogen-activated protein kinase 14 (Homo sapiens, UniProt Q16539); experiment: Inhibition of human p38a
# Rattus norvegicus [10] = experiment: (§4) Insulin sensitizing activity in Sprague-Dawley rat hyperinsulinemic-euglycemic glucose clamp model assessed as total insulin level during infusion of human insulin at 6000 ug/kg/min, iv for 2 mins followed by 300 ug/kg/min, iv for 28 mins measured during clamp 1 (reference value: 2.2 +/- 0.1 nM); type: functional; details: time 30 min, 0.5 h; method in brief: as §2
# [11] = Toxicity in Sprague-Dawley rat assessed as change in heart rate at 30000 ug/kg, iv for 2 mins followed by 1500 ug/kg/min, iv for 28 mins; type: organism-based; details: in vivo, 30 mg/kg, 0.5 h, time 30 min; method in brief: as §3
# [12] = target: Serine/threonine-protein kinase Chk2 (Homo sapiens) (UniProt O96017); experiment: Inhibition of human CHK2 at 10 uM relative to control
# Rattus norvegicus [13] = experiment: as §4, with “glucose infusion rate required to maintain euglycemia” for “total insulin level”, “124” for “2.2”, “4 umol/min/kg)” for “0.1 nM)”; type: functional; details: time 30 min, 0.5 h; method in brief: as §2
# [14] = target: Mitogen-activated protein kinase 1 (Mus musculus) (UniProt P63085); experiment: Inhibition of mouse MAPK1 at 10 uM relative to control
# Rattus norvegicus [15] = experiment: Insulin sensitizing activity in Sprague-Dawley rat hyperinsulinemic-euglycemic glucose clamp model assessed as total insulin level during infusion of human insulin at 6000 ug/kg/min, iv for 2 mins followed by 300 ug/kg/min, iv for 28 mins measured during clamp 2 (reference value: 2.2 +/- 0.1 nM); type: functional; details: time 30 min, 0.5 h; method in brief: as §2
# [16] = target: MAP kinase-activated protein kinase 5 (Homo sapiens) (UniProt Q8IW41); experiment: Inhibition of human MAPKAPK5 at 10 uM relative to control
# Canis familiaris = experiment: Antithrombotic activity in Beagle dog model of arterial thrombosis and bleeding assessed as increase in bleeding time at 0.005 to 0.24 ug/kg/min, iv via bolus for 29 mins and measured for 15 mins; type: functional, organism-based; details: Canis lupus familiaris
# Method in brief: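 Modified Folts' model of thrombosis in a damaged, stenosed femoral artery of anesthetized dogs. Animals first received saline vehicle. Consecutive i.v. doses then followed, each given over a 30-min period as a bolus (0.03–1.3 μg kg−1) plus an infusion (0.005–0.24 μg kg min−1). Read-outs were cyclic flow reductions, expressed as % restoration of blood flow, plus bleeding time, blood loss and plasma drug exposure. Mean ± SEM, n = 6.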
# [17] = Toxicity in Sprague-Dawley rat assessed as change in heart rate at 1000 ug/kg, iv for 2 mins followed by 50 ug/kg/min, iv for 28 mins; type: organism-based; details: in vivo, 1 mg/kg, 0.5 h, time 30 min; method in brief: as §3
# [18] = target: Serine/threonine-protein kinase pim-3 (Homo sapiens) (UniProt Q86V86); experiment: Inhibition of human PIM3 at 10 uM relative to control
# [19] = Toxicity in Sprague-Dawley rat hyperinsulinemic-euglycemic glucose clamp model assessed as increase in blood pressure at 1000 ug/kg/min, iv for 2 mins followed by 50 ug/kg/min, iv for 28 mins; type: organism-based; details: in vivo, 0.5 h, time 30 min
# Method in brief: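 Anesthetized rats underwent two consecutive hyperinsulinemic–euglycemic clamps with human insulin infusion: a baseline Clamp1, then Clamp2 with vehicle or AZD6482 i.v. (n = 4–5/group). Blood pressure and heart rate were followed during control periods and after drug administration. Steady-state glucose infusion rate maintained euglycemia.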
# [20] = Toxicity in Sprague-Dawley rat assessed as change in blood pressure at 6000 ug/kg, iv for 2 mins followed by 300 ug/kg/min, iv for 28 mins; type: organism-based; details: in vivo, 6 mg/kg, 0.5 h, time 30 min; method in brief: as §1
# Rattus norvegicus [21] = experiment: Insulin sensitizing activity in Sprague-Dawley rat hyperinsulinemic-euglycemic glucose clamp model assessed as basal total insulin level during infusion of human insulin at 1000 ug/kg/min, iv for 2 mins followed by 50 ug/kg/min, iv for 28 mins (reference value: 0.3 +/- 0.1 nM); type: functional; details: time 30 min, 0.5 h; method in brief: as §2
# [22] = target: Proto-oncogene tyrosine-protein kinase Src (Homo sapiens, UniProt P12931); experiment: Inhibition of human src
# Homo sapiens = organism: Homo sapiens; experiment: Inhibition of human CDK2/Cyclin A at 10 uM relative to control
# Sequence of Homeodomain-interacting protein kinase 3 (Homo sapiens) (Q9H422 whole entry, looked up, the tested form may be a part): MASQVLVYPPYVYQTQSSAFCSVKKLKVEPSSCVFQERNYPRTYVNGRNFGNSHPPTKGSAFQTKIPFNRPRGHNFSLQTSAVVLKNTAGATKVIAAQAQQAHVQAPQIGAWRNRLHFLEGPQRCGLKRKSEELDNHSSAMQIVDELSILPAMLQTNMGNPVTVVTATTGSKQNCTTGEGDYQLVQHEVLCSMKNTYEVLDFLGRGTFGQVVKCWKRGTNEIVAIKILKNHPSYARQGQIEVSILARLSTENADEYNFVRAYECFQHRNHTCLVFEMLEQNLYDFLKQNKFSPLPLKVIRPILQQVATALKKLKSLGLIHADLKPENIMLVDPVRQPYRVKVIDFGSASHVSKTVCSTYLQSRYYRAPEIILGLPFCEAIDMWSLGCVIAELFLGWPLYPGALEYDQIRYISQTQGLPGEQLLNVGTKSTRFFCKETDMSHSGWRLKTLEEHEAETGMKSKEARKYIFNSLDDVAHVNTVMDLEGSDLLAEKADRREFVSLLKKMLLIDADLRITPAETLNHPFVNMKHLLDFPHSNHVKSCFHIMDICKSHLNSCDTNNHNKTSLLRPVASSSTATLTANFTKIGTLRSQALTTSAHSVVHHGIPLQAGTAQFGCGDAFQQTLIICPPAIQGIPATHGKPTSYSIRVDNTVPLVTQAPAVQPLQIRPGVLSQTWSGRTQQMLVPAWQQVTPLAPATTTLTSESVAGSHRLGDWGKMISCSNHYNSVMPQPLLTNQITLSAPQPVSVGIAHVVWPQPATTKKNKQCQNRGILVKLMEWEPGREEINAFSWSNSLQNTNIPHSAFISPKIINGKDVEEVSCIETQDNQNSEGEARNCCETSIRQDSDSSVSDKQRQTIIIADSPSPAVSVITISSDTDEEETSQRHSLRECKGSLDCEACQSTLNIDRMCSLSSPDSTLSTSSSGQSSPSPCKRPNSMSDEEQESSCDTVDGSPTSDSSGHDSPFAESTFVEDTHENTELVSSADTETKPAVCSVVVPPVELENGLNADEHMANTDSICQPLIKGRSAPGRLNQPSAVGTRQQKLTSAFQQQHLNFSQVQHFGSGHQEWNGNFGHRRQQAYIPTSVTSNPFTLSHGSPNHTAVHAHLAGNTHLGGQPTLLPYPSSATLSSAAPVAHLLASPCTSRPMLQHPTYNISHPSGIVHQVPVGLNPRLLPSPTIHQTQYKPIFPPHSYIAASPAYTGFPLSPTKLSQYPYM
# Sequence of Proto-oncogene tyrosine-protein kinase Src (P12931 2-536 limits assumed): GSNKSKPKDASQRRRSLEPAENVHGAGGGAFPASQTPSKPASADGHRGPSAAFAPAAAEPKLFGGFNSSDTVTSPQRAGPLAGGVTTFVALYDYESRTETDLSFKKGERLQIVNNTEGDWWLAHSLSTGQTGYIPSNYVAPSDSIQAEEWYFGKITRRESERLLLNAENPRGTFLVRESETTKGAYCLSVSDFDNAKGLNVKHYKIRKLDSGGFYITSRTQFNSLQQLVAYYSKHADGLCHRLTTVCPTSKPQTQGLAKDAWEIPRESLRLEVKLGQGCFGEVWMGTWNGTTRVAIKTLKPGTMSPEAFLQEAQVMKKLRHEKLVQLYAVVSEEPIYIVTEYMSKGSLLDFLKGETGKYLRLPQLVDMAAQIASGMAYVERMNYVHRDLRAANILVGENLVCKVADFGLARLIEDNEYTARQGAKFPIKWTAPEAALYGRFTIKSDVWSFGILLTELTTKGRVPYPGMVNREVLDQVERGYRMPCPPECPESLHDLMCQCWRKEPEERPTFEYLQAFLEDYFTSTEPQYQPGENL
# Sequence of Rho-associated protein kinase 2 (Rattus norvegicus) (Q62868 whole entry, looked up): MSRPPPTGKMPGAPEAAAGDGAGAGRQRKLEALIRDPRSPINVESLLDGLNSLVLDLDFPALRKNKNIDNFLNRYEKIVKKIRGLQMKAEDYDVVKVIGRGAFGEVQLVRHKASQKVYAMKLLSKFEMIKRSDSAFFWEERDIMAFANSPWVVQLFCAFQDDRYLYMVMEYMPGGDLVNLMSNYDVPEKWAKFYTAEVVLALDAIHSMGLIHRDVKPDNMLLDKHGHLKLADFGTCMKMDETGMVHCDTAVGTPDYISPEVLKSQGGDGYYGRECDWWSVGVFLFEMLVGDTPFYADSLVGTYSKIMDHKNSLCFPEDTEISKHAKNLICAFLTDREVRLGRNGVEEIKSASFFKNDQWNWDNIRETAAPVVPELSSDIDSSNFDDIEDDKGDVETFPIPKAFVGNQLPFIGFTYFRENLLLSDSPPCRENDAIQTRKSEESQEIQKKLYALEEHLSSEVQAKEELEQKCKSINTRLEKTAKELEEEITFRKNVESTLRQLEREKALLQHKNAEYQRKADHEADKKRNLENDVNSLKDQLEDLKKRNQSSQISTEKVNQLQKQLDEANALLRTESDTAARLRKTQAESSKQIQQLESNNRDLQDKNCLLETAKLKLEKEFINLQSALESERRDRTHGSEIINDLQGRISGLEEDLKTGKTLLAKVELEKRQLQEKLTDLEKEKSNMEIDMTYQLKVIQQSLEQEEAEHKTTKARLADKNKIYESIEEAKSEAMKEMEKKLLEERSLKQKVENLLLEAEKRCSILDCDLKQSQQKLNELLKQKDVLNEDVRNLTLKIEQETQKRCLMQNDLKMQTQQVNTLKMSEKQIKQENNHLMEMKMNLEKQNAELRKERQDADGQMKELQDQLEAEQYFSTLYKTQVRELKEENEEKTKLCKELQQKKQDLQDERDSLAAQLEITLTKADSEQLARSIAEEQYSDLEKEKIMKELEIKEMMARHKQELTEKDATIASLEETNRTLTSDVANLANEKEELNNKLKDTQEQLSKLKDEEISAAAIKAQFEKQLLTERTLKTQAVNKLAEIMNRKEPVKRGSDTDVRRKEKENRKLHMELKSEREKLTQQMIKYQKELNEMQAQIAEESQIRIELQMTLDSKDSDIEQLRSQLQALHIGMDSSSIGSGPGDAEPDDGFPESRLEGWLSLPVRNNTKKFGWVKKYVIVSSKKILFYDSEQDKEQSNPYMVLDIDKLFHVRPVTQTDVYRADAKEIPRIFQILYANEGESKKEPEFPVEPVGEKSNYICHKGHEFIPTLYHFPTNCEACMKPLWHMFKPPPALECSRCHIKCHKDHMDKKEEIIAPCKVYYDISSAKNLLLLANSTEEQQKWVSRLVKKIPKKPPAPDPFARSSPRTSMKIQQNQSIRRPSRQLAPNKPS
# Sequence of Serine/threonine-protein kinase Chk2 (Homo sapiens) (O96017 whole entry, the tested form may be a part): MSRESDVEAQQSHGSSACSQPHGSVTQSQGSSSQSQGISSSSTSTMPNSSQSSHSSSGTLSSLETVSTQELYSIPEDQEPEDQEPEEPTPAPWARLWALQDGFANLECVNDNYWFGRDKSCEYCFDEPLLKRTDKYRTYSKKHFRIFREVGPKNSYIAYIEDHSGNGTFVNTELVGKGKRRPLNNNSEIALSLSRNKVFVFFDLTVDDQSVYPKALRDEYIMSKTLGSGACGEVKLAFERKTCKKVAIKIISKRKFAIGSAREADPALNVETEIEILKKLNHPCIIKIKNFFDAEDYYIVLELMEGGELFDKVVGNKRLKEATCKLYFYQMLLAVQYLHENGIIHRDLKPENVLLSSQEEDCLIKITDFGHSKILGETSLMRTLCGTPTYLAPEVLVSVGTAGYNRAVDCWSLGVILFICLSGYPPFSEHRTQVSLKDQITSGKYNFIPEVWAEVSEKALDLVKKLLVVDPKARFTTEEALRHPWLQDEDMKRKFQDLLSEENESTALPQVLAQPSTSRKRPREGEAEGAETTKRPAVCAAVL
# Sequence of Mitogen-activated protein kinase 1 (Mus musculus) (P63085 whole entry, the tested form may be a part): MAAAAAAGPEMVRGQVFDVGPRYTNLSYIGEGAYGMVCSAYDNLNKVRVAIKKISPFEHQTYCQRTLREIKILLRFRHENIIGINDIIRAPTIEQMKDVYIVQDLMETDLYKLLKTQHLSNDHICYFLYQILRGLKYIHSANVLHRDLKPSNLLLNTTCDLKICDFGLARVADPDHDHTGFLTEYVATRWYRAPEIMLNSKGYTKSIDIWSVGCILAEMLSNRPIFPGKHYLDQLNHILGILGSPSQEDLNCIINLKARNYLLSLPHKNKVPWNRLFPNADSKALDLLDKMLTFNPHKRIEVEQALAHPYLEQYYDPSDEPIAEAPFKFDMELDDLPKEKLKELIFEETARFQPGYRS
# Sequence of MAP kinase-activated protein kinase 5 (Homo sapiens) (Q8IW41 whole entry): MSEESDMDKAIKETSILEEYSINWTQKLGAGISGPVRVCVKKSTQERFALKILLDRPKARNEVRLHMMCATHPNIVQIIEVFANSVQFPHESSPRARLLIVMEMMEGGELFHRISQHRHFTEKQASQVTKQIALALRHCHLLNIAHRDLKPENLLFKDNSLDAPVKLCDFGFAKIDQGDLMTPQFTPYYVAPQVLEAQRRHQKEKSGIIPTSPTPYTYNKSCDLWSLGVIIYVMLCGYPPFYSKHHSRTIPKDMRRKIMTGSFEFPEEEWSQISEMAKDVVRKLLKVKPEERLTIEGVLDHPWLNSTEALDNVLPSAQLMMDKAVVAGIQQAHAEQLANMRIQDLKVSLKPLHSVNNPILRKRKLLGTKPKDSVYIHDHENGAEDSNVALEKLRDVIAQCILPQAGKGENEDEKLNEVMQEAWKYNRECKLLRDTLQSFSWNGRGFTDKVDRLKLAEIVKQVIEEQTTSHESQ
structure (smiles),measurement,setting,value
Cc1cc([C@@H](C)Nc2ccccc2C(=O)O)c2nc(N3CCOCC3)cc(=O)n2c1 [AZD-6482],inhibition,[1],7.2%
same,CL renal at 3 h,[2],1.5 mL/min
same,Activity,[3],Non-Toxic
same,Activity,Rattus norvegicus [4],7.6 mM
same,inhibition,[5],-1.5%
same,Activity,[6],Non-Toxic
same,pIC50,[7],< 3.59
same,inhibition,[8],16%
same,pIC50,Aurora kinase B,4.55
same,pIC50,[9],< 3.17
same,Activity,Rattus norvegicus [10],2.3 nM
same,Activity,[11],Non-Toxic
same,inhibition,[12],9.9%
same,Activity,Rattus norvegicus [13],106 µmol/min/kg
same,inhibition,[14],3.6%
same,Activity,Rattus norvegicus [15],3.4 nM
same,inhibition,[16],9.9%
same,Activity,Canis familiaris,inactive
same,Activity,[17],Non-Toxic
same,inhibition,[18],-5.9%
same,Activity,[19],6 mmHg
same,Activity,[20],Non-Toxic
same,Activity,Rattus norvegicus [21],0.3 nM
same,pIC50,[22],4.43
same,inhibition,Homo sapiens,-1.6%
